Screens as filed in PubChem.
The list is not random: actives were taken first. Their share in the collection is about 0.58%.
OXTR ag: agonists of human oxytocin receptor; CHO-OTR cells, Fluo-8 calcium fluorescence; normalized: DMSO 0%, oxytocin 100%; activation, % at 3 µM; 0.32% of 320,000 active; AID 2435;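 active = activation above the mean of all tested compounds plus 3 SD, cutoff set per screening run, cut at about 20% in these data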;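 also: peak over basal fluorescence ratio from a 100 s FLIPR kinetic read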
Target sequence (P30559 whole entry, looked up): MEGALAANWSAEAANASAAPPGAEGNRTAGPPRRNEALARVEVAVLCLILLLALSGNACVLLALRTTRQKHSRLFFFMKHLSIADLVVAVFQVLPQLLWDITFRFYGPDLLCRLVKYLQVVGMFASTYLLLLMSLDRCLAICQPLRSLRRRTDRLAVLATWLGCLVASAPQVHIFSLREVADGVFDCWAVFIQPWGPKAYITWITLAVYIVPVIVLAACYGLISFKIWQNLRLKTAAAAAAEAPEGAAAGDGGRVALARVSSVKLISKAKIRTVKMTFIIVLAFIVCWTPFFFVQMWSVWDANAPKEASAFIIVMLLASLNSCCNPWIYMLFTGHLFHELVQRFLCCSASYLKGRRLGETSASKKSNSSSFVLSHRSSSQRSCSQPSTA
TRPML3 agonist: human mucolipin-3 channel agonism; Q8TDD5; HEK293 TRPML3-YFP, Fluo-8 calcium fluorescence; 100% = the carbachol control signal; activation, % at 3 µM; 0.29% of 220,000 active;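 active = activation above its plate's cutoff, the mean activation of the plate's test wells plus 3 SD, cut at about 12% in these data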
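Material: TRPML3-YFP stable HEK293 cells | Dosing: One concentration, 3 µM nominal, 0.3% DMSO | Timing: 125 s total fluorescence read per well | Technique: Fluo-8 calcium dye fluorescence, ex 470-495, em 515-575 nm | Measure: Percent activation from peak-to-basal fluorescence ratio, scaled between DMSO and carbachol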
V1aR counter: counter-screen for oxytocin receptor agonists: human V1a receptor agonists. CHO-V1R cells, Fluo-8 calcium fluorescence, agonist mode; 0% DMSO, 100% 3 nM vasopressin. AID 2797. activation, % at 3 µM. P37288. 0.25% of 320,000 active;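 active = activation above the mean activation of all tested compounds plus 3 SD, per screening run, cut at about 20% in these data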;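 also: signal is peak over basal fluorescence ratio across a 100 second FLIPR read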
OXTR potentiate: potentiates the human oxytocin receptor response | P30559 | CHO-OTR cells, Fluo-8 calcium fluorescence, potentiator mode; 0% = oxytocin EC15, 100% = EC100 | activation, % at 3 µM | 0.061% of 320,000 active | AID 2445;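 active = activation above that plate's cutoff, the mean activation of tested compounds plus 3 SD, cut at about 6.6% in these data, passing the limit was not always enough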
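Assay system: CHO cell line stably expressing human OTR | Also added: Oxytocin at about EC15, sub-maximal agonist stimulus | Times: Compound 6 min at room temperature before oxytocin, 100 s read | Measured by: Fluo-8 intracellular calcium fluorescence, ex 470-495, em 515-575 nm | Controls: EC15 oxytocin alone as 0%, 75 nM oxytocin as 100%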
zfTRPN1 agonist: agonists of zebrafish TRPN1 channel; AID 1424; activation, % at 3 µM; 0.18% of 220,000 active; HEK293 zebrafish TRPN1-YFP, Fluo-8 calcium fluorescence; 100% = response to 87 µM carbachol;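 active = activation above its plate's cutoff, the mean activation of test wells on that plate plus 3 SD, cut at about 19% in these data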
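System: zebrafish TRPN1-YFP in HEK293 cells / Dosing: 3 µM single point / Timing: dye loading 1 h at 37 °C, then 30 min room temperature / Signal: Fluo-8 calcium fluorescence, excitation 470-495 nm, emission 515-575 nm / Read-out basis: percent activation from peak over basal fluorescence ratio, control-normalized / Control set: high carbachol 87 µM, low DMSO alone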
TRPN1 counter: zebrafish TRPN1 agonism as TRPML3 agonist counter-screen | shares compounds with TRPML3 agonist | HEK293 zebrafish TRPN1-YFP, Fluo-8 calcium fluorescence; scaled: carbachol wells 100%, DMSO wells 0% | 10% of 310 active | activation, % at 3 µM;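 active = mean activation over replicates above a set limit taken from the earlier TRPN1 channel primary screen, cut at about 19% in these data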
TRPML3 ag conf: confirmation of human TRPML3 channel agonists | activation, % at 3 µM | 80% of 310 active | HEK293 TRPML3-YFP, Fluo-8 calcium fluorescence; 100% set by carbachol, 0% by DMSO | shares compounds with TRPML3 agonist;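 active = activation above a set limit derived from the earlier primary screen, cut at about 12% in these data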
Hits are given with their value; 0 = inactive; - = no result given.

SMILES	OXTR ag	TRPML3 agonist	V1aR counter	OXTR potentiate	zfTRPN1 agonist	TRPN1 counter	TRPML3 ag conf
COc1ccc2oc(=N)c(C(=O)Nc3cccc(C)c3C)cc2c1	0	-	0	0	-	-	-
O=C(C1CCN(S(=O)(=O)N2CCOCC2)CC1)N1CCOCC1	0	16	0	0	0	0	0
O=C(Nc1ccc(OCc2ccccc2)cc1)c1ccccc1	0	0	0	0	0	-	-
Cc1ccccc1S(=O)(=O)c1c(C)cc(C)n(C(C)C)c1=O	0	30	0	0	0	0	35
COc1cc(C(=O)N/C(=C\c2cn(S(=O)(=O)N(C)C)c3ccccc23)C(=O)N2CCCC2)cc(OC)c1OC	0	-	0	0	-	-	-
CCNC(=S)N(Cc1cccs1)Cc1cc2cc(OCC)ccc2[nH]c1=O	0	16.8	0	0	0	0	16.4
COc1ccccc1NC(=O)Nc1cccnc1	0	0	0	0	0	-	-
O=C(Nc1nnc(-c2ccccc2Cl)o1)c1ccco1	0	0	0	0	0	-	-
O=C(NCCS(=O)(=O)c1ccc(Br)cc1)c1ccc(Cl)cc1Cl	0	-	0	0	-	-	-
CC(Oc1ccc(Br)cc1)C(=O)Nc1ccc(N2CCOCC2)cc1N1CCOCC1 (configuration not stated)	0	-	0	0	-	-	-
Cc1cc(S(=O)(=O)N2CCCCCC2)c(Cl)cc1Cl	0	25.9	0	0	0	0	26.7
Cc1cc(C)c(C2=NOC3C4CCC(C4)C23)c(C)c1 (configuration not stated)	0	24	0	0	0	0	104
CCOC(=O)c1ccc(NC(=O)COC(=O)Cc2csc(-c3ccccc3)n2)cc1	0	0	0	0	0	-	-
COc1cc(OC)c2c(-c3ccccc3)cc(=O)oc2c1C(CCN1CCCC(C)C1)c1ccc(N(C)C)cc1 (configuration not stated)	0	-	0	0	-	-	-
COc1cccc(OC)c1/C=C/C(=O)NC1CCCCC1	0	-	0	0	-	-	-
COc1ccc(-c2csc(NC(=O)c3ccccc3F)n2)cc1	0	-	0	0	-	-	-
Cc1nn(-c2ccccc2)c(N)c1Sc1cccc([N+](=O)[O-])c1	0	0	0	0	0	-	-
COc1ccccc1NS(=O)(=O)c1cc(C(=O)NCCC(C)C)ccc1F	0	16.6	0	0	0	22.4	35.1
CCOc1c(S(=O)(=O)N2CCCC2)ccc(Cl)c1Cl	0	19.5	0	0	0	0	41.1
Cc1ccc(Oc2ccc(Cl)cc2N)cc1	0	16.4	0	0	0	0	0
O=S(=O)(Oc1ccccc1N1CCCCC1)c1ccccc1	0	12.8	0	0	0	0	13.5
CCOc1ccc(NC(=O)c2ccccc2NS(=O)(=O)c2ccc(F)cc2)c([N+](=O)[O-])c1	0	15.4	0	0	0	0	34.1
CC(=O)N1c2ccc(S(=O)(=O)N3CCCCC3)cc2CC1C(=O)NCc1cccc(Cl)c1 (configuration not stated)	0	-	0	0	-	-	-
CC(=O)c1ccc(NC(=S)NC(C)c2ccc(Cl)cc2Cl)cc1 (configuration not stated)	24.9	13.6	23.8	0	0	0	0
CCc1ccc(OCC(=O)NNC(=O)C2CCC2)cc1	0	-	0	0	-	-	-
SMILES	OXTR ag	TRPML3 agonist	V1aR counter	OXTR potentiate	zfTRPN1 agonist	TRPN1 counter	TRPML3 ag conf
COC(=O)c1cccc(NC(=O)NC(=O)c2ccc(Cl)cc2)c1	0	0	0	0	0	-	-
COc1ccc(C(=O)NNC(=S)NC(=O)/C=C/c2cccs2)cc1	0	0	0	0	0	-	-
COC(=O)C1CSC(C(=O)OC)N1C(=O)CN1CCN(c2ccccc2)CC1 (configuration not stated)	0	0	0	0	0	-	-
O=C1C(Cl)=C(N2CCN(Cc3ccccc3)CC2)C(=O)N1Cc1ccccc1	0	20.3	0	0	0	0	25.5
CCOc1ccc(N2C(=O)C(=O)/C(=C(/O)c3ccccc3)C2c2ccccc2[N+](=O)[O-])cc1 (configuration not stated)	0	0	0	0	0	-	-
Nc1nccnc1C(=O)OCC(=O)NCCc1ccc(S(N)(=O)=O)cc1	0	-	0	0	-	-	-
Cc1ccc(C(=O)NNC(=O)c2cccc(C)c2)cc1	0	0	0	0	0	-	-
COc1ccccc1-c1ccc(/C=C2\C=CC(=O)O2)o1	50	14	44	0	0	21	13
Fc1ccc(Nc2nnc(C(F)(F)F)s2)cc1Cl	0	17	0	0	0	0	0
CN(C)S(=O)(=O)N1CCN(c2ccccc2Cl)CC1	0	0	0	0	0	-	-
CC(C)C1CCC(C(=O)N[C@H](Cc2ccccc2)C(=O)O)CC1 (some centres not stated)	0	0	0	0	0	-	-
COc1cc(C)nc(N(Cc2ccccc2)S(=O)(=O)c2ccc(C)cc2)n1	0	27	0	0	0	0	50
C=CCN1C(=O)/C(=C/c2ccc(OC(C)=O)c(OCC)c2[N+](=O)[O-])SC1=S	-	12.2	-	-	0	19.2	0
CCCN(CCC)S(=O)(=O)c1ccc(C(=O)N2CCCc3ccccc32)cc1	0	133.3	0	0	0	0	104.0
CN(C)S(=O)(=O)N1CCN(c2cc(Cl)ccc2Cl)CC1	0	16.2	0	0	0	0	17.8
CCN1CCN(C(=O)C2CCN(C(=O)Nc3ccccc3)CC2)CC1	0	-	0	0	-	-	-
COc1ccc(NC(C)(C)c2nnnn2-c2c(C)cccc2C)cc1	0	21.0	0	0	0	0	0
Cc1cc(C(C)(C)C)oc1C(=O)N(CC(=O)NC1CCCC1)c1c(C)cccc1C	0	44	0	0	0	0	72
C/C(N)=C(/C#N)C(=O)COC(=O)CNS(=O)(=O)c1c(F)cccc1F	0	0	0	0	0	-	-
COC(=O)c1cc(S(=O)(=O)N(C)C2CCCCC2)oc1C	0	0	0	0	0	-	-
CC(=O)Nc1ccccc1OCC(=O)c1cc(C)n(Cc2cccs2)c1C	0	28	0	0	0	27	34
O=S(=O)(NC1CCCCCC1)c1cccc2cccnc12	0	33.5	0	0	0	0	56.4
O=C1CN(S(=O)(=O)c2ccc(F)cc2)CC(=O)N1CCc1ccccc1	-	12	-	-	0	0	23
COc1ccc(-c2csc(NC(=O)c3ccccc3NS(=O)(=O)c3ccc(F)c(F)c3)n2)cc1	0	13.0	0	0	0	27.1	17.0
Cc1ccc(N/C(N)=N/c2nc(C)cc(C)n2)cc1	0	14.7	0	0	0	31.4	20.0
